Experimental data reported in ChEMBL document CHEMBL3822397, “Synthesis and bioevaluation of novel benzodipyranone derivatives as P-glycoprotein inhibitors for multidrug resistance reversal agents” (Eur J Med Chem, 2016).
The source made the active and inactive calls. The rule behind the calls is not given here.

Key:
[1] = molecular target: T1, ATP-dependent translocase ABCB1 (Homo sapiens, UniProt P08183); experiment: Inhibition of full length human ABCB1 expressed in Flp-In-293 cells at 2.5 uM incubated for 30 mins by calcein-AM uptake assay relative to control; format: cell-based; settings: 0.5 h
[2] = molecular target: T1, ATP-dependent translocase ABCB1; experiment: Inhibition of full length human ABCB1 expressed in Flp-In-293 cells at 5 uM incubated for 30 mins by calcein-AM uptake assay relative to control; format: cell-based; settings: 0.5 h
[3] = molecular target: T1, ATP-dependent translocase ABCB1; experiment: Inhibition of full length human ABCB1 expressed in Flp-In-293 cells assessed as potentiation of vincristine-induced cytotoxicity at 10 uM after 72 hrs by SRB assay relative to control; format: cell-based
[4] = tested on: HEK293; experiment: Potentiation of paclitaxel-induced cytotoxicity in Flp-In-293 cells assessed as reduction in paclitaxel IC50 at 10 uM after 72 hrs by SRB assay relative to control; format: functional, Homo sapiens
[5] = molecular target: T1, ATP-dependent translocase ABCB1; experiment: Inhibition of full length human ABCB1 expressed in Flp-In-293 cells assessed as potentiation of paclitaxel-induced cytotoxicity at 8 uM after 72 hrs by SRB assay relative to control; format: cell-based
[6] = tested on: HEK293; experiment: Downregulation of ABCB1 mRNA expression in Flp-In-293 cells transfected with full length human ABCB1 at 5 uM after 72 hrs by RT-PCR analysis; format: functional, cell-based
How it was run: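 ABCB1 mRNA measured after treating ABCB1/Flp-In-293 cells with test compounds for 72 hr. Data given as mean ± SE of three experiments, each in triplicate.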

[7] = tested on: HEK293; experiment: Potentiation of doxorubicin-induced cytotoxicity in Flp-In-293 cells assessed as reduction in doxorubicin IC50 at 10 uM after 72 hrs by SRB assay relative to control; format: functional, Homo sapiens
[8] = tested on: HEK293; experiment: Potentiation of vincristine-induced cytotoxicity in Flp-In-293 cells assessed as reduction in vincristine IC50 at 10 uM after 72 hrs by SRB assay relative to control; format: functional, Homo sapiens
[9] = molecular target: T1, ATP-dependent translocase ABCB1; experiment: Inhibition of full length human ABCB1 expressed in Flp-In-293 cells assessed as potentiation of doxorubicin-induced cytotoxicity at 10 uM after 72 hrs by SRB assay relative to control; format: cell-based
[10] = tested on: HEK293; experiment: Potentiation of doxorubicin-induced cytotoxicity in Flp-In-293 cells assessed as reduction in doxorubicin IC50 at 8 uM after 72 hrs by SRB assay relative to control; format: functional, Homo sapiens
[11] = molecular target: T1, ATP-dependent translocase ABCB1; experiment: Inhibition of full length human ABCB1 expressed in Flp-In-293 cells assessed as potentiation of paclitaxel-induced cytotoxicity at 10 uM after 72 hrs by SRB assay relative to control; format: cell-based
[12] = tested on: HEK293; experiment: Potentiation of vincristine-induced cytotoxicity in Flp-In-293 cells assessed as reduction in vincristine IC50 at 8 uM after 72 hrs by SRB assay relative to control; format: functional, Homo sapiens
[13] = tested on: HEK293; experiment: Potentiation of paclitaxel-induced cytotoxicity in Flp-In-293 cells assessed as reduction in paclitaxel IC50 at 8 uM after 72 hrs by SRB assay relative to control; format: functional, Homo sapiens
[14] = molecular target: T1, ATP-dependent translocase ABCB1; experiment: Inhibition of full length human ABCB1 expressed in Flp-In-293 cells assessed as potentiation of doxorubicin-induced cytotoxicity at 8 uM after 72 hrs by SRB assay relative to control; format: cell-based
[15] = molecular target: T1, ATP-dependent translocase ABCB1; experiment: Inhibition of full length human ABCB1 expressed in Flp-In-293 cells assessed as potentiation of vincristine-induced cytotoxicity at 8 uM after 72 hrs by SRB assay relative to control; format: cell-based

T1 sequence (P08183 whole entry): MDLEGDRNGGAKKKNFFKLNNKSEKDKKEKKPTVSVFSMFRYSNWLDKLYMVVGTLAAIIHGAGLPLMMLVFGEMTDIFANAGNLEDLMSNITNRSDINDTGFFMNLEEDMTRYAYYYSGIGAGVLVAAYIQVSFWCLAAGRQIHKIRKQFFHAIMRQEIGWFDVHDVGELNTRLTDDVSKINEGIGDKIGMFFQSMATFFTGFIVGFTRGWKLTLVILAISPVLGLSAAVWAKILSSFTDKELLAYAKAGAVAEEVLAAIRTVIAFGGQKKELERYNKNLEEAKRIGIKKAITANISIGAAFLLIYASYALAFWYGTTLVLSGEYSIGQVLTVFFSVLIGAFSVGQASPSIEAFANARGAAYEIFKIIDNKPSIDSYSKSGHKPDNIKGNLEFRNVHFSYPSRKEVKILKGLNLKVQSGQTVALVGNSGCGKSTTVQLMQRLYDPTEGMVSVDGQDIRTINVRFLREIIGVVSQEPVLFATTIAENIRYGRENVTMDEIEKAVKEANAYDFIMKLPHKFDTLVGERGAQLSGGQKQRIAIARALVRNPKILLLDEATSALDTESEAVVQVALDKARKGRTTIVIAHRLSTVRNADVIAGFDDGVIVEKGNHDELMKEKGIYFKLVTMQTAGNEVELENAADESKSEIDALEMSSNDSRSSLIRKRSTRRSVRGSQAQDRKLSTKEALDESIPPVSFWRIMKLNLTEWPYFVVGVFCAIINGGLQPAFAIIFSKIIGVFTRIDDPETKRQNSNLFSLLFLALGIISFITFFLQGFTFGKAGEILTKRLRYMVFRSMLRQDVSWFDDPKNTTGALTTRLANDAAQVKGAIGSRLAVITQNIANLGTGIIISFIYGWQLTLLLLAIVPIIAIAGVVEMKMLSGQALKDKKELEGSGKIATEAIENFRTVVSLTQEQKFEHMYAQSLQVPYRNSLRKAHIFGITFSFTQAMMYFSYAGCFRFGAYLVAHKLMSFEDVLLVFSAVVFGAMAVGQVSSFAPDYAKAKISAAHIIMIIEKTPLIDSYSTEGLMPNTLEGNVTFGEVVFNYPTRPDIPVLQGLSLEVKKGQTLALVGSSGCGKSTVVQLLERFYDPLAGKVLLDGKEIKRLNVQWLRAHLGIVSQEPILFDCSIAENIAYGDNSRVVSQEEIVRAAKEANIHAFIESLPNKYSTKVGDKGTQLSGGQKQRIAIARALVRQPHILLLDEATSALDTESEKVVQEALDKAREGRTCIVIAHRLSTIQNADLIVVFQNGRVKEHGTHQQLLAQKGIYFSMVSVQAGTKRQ

Row | SMILES | fold change (FC) [1] | fold change (FC) [2] | further results
1 | O=c1c(-c2ccccc2F)coc2c1c(O)cc1occ(-c3ccccc3F)c(=O)c12 | 0.76 | 0.67 | 
2 | O=c1c(-c2cccc(F)c2)coc2cc3occ(-c4cccc(F)c4)c(=O)c3c(O)c12 | 0.6 | 0.75 | 
3 | O=c1c(-c2ccccc2F)coc2cc3occ(-c4ccccc4F)c(=O)c3c(O)c12 | 0.92 | 0.89 | 
4 | COc1ccccc1-c1coc2c(c(O)cc3occ(-c4ccccc4OC)c(=O)c32)c1=O | 1.4 | 1.56 | 
5 | O=c1c(-c2ccccc2Cl)coc2c1c(O)cc1occ(-c3ccccc3Cl)c(=O)c12 | 0.98 | 1.09 | 
6 | O=c1c(-c2cccc(C(F)(F)F)c2)coc2cc3occ(-c4cccc(C(F)(F)F)c4)c(=O)c3c(O)c12 | 1.27 | 1.18 | 
7 | O=c1c(-c2ccc(OC(F)(F)F)cc2)coc2c1c(O)cc1occ(-c3ccc(OC(F)(F)F)cc3)c(=O)c12 | 0.97 | 1.04 | 
8 | O=c1c(-c2ccc(F)cc2)coc2c1c(O)cc1occ(-c3ccc(F)cc3)c(=O)c12 | 0.92 | 0.84 | 
9 | O=c1c(-c2cccc(F)c2)coc2c1c(O)cc1occ(-c3cccc(F)c3)c(=O)c12 | 0.96 | 0.82 | 
10 | O=c1c(-c2cccc3ccccc23)coc2cc3occ(-c4cccc5ccccc45)c(=O)c3c(O)c12 | 0.72 | 0.64 | 
11 | COc1ccc(-c2coc3cc4occ(-c5ccc(OC)cc5)c(=O)c4c(O)c3c2=O)cc1 | 0.87 | 1.3 | 
12 | O=c1c(-c2ccccc2Cl)coc2cc3occ(-c4ccccc4Cl)c(=O)c3c(O)c12 | 0.71 | 0.85 | 
13 | O=c1c(-c2cccc(C(F)(F)F)c2)coc2c1c(O)cc1occ(-c3cccc(C(F)(F)F)c3)c(=O)c12 | 1.1 | 1.15 | 
14 | O=c1c(-c2ccccc2[N+](=O)[O-])coc2c1c(O)cc1occ(-c3ccccc3[N+](=O)[O-])c(=O)c12 | 0.98 | 1.03 | 
15 | COc1cccc(-c2coc3cc4occ(-c5cccc(OC)c5)c(=O)c4c(O)c3c2=O)c1 | 1 | 0.85 | 
16 | O=c1c(-c2cccs2)coc2c1c(O)cc1occ(-c3cccs3)c(=O)c12 | 0.88 | 0.83 | 
17 | O=c1c(-c2cccs2)coc2cc3occ(-c4cccs4)c(=O)c3c(O)c12 | 0.61 | 0.67 | 
18 | Cc1ccc(-c2coc3cc4occ(-c5ccc(C)cc5)c(=O)c4c(O)c3c2=O)cc1 | 1.62 | 1.81 | 
19 | O=c1c(-c2cccc(O)c2)coc2cc3occ(-c4cccc(O)c4)c(=O)c3c(O)c12 | 1.33 | 1.19 | 
20 | O=c1c(-c2ccc(C(F)(F)F)cc2)coc2c1c(O)cc1occ(-c3ccc(C(F)(F)F)cc3)c(=O)c12 | 0.87 | 0.9 | 
21 | O=c1c(-c2ccc(Cl)cc2)coc2c1c(O)cc1occ(-c3ccc(Cl)cc3)c(=O)c12 | 0.76 | 0.82 | 
22 | O=c1c(-c2ccccc2)coc2cc3occ(-c4ccccc4)c(=O)c3c(O)c12 | 1.04 | 0.9 | 
23 | COc1ccccc1-c1coc2cc3occ(-c4ccccc4OC)c(=O)c3c(O)c2c1=O | 0.76 | 0.82 | 
24 | COc1ccc(-c2coc3cc4occ(-c5ccc(OC)c(OC)c5)c(=O)c4c(O)c3c2=O)cc1OC | 0.81 | 0.86 | 
25 | O=c1c(-c2ccc([N+](=O)[O-])cc2)coc2c1c(O)cc1occ(-c3ccc([N+](=O)[O-])cc3)c(=O)c12 | 0.88 | 0.75 | 
26 | O=c1c(-c2ccc(F)cc2)coc2cc3occ(-c4ccc(F)cc4)c(=O)c3c(O)c12 | 0.85 | 1.3 | 

Row | SMILES | fold change (FC) [1] | fold change (FC) [2] | further results
27 | COc1ccc(CCN(C)CCCC(C#N)(c2ccc(OC)c(OC)c2)C(C)C)cc1OC (centres undefined) [VERAPAMIL] |  | 2.39 | 
28 | O=c1c(-c2ccc(Cl)cc2)coc2cc3occ(-c4ccc(Cl)cc4)c(=O)c3c(O)c12 | 1.06 | 1.08 | 
29 | COc1cc(-c2coc3c(c(O)cc4occ(-c5cc(OC)c(OC)c(OC)c5)c(=O)c43)c2=O)cc(OC)c1OC | 0.76 | 0.75 | 
30 | O=c1c(-c2ccccc2[N+](=O)[O-])coc2cc3occ(-c4ccccc4[N+](=O)[O-])c(=O)c3c(O)c12 | 0.85 | 0.83 | 
31 | COc1cc(-c2coc3cc4occ(-c5cc(OC)c(OC)c(OC)c5)c(=O)c4c(O)c3c2=O)cc(OC)c1OC | 0.8 | 0.72 | 
32 | Cc1cccc(-c2coc3cc4occ(-c5cccc(C)c5)c(=O)c4c(O)c3c2=O)c1 | 0.86 | 0.93 | 
33 | O=c1c(-c2c(F)cccc2Cl)coc2c1c(O)cc1occ(-c3c(F)cccc3Cl)c(=O)c12 | 0.66 | 0.64 | 
34 | O=c1c(-c2cccc(Cl)c2)coc2c1c(O)cc1occ(-c3cccc(Cl)c3)c(=O)c12 | 0.83 | 0.82 | 
35 | O=c1c(-c2ccccc2C(F)(F)F)coc2c1c(O)cc1occ(-c3ccccc3C(F)(F)F)c(=O)c12 | 0.76 | 0.81 | 
36 | Cc1ccccc1-c1coc2c(c(O)cc3occ(-c4ccccc4C)c(=O)c32)c1=O | 1.15 | 1.53 | 
37 | O=c1c(C2CC2)coc2c1c(O)cc1occ(C3CC3)c(=O)c12 | 0.8 | 0.63 | 
38 | O=c1c(-c2cccc(Cl)c2)coc2cc3occ(-c4cccc(Cl)c4)c(=O)c3c(O)c12 | 0.5 | 0.87 | 
39 | O=c1c(-c2ccccc2C(F)(F)F)coc2cc3occ(-c4ccccc4C(F)(F)F)c(=O)c3c(O)c12 | 1.32 | 1.36 | 
40 | O=c1c(-c2ccc(OC(F)(F)F)cc2)coc2cc3occ(-c4ccc(OC(F)(F)F)cc4)c(=O)c3c(O)c12 | 0.62 | 0.63 | 
41 | COc1cccc(-c2coc3c(c(O)cc4occ(-c5cccc(OC)c5)c(=O)c43)c2=O)c1 | 1.19 | 1.28 | 
42 | Cc1ccc(-c2coc3c(c(O)cc4occ(-c5ccc(C)cc5)c(=O)c43)c2=O)cc1 | 1.58 | 2.04 | 
43 | O=c1c(C2CC2)coc2cc3occ(C4CC4)c(=O)c3c(O)c12 | 0.86 | 0.86 | 
44 | O=c1c(-c2c(F)cccc2Cl)coc2cc3occ(-c4c(F)cccc4Cl)c(=O)c3c(O)c12 | 0.95 | 1.06 | 
45 | O=c1c(-c2cccc(O)c2)coc2c1c(O)cc1occ(-c3cccc(O)c3)c(=O)c12 | 1.01 | 0.99 | 
46 | Cc1ccccc1-c1coc2cc3occ(-c4ccccc4C)c(=O)c3c(O)c2c1=O | 0.87 | 0.81 | 
47 | O=c1c(-c2ccccc2)coc2c1c(O)cc1occ(-c3ccccc3)c(=O)c12 | 1.04 | 1.29 | 
48 | COc1ccc(-c2coc3c(c(O)cc4occ(-c5ccc(OC)c(OC)c5)c(=O)c43)c2=O)cc1OC | 1.45 | 1.64 | fold change (FC) [3]: 9.7; fold change (FC) [4]: 1.3; fold change (FC) [5]: 8.8; Activity [6]: Active; fold change (FC) [7]: 1.3; fold change (FC) [8]: 8.2; fold change (FC) [9]: 1.5; fold change (FC) [10]: 1.2; fold change (FC) [11]: 9.5; fold change (FC) [12]: 7.8; fold change (FC) [13]: 1; fold change (FC) [14]: 1.5; fold change (FC) [15]: 4.1
49 | O=c1c(-c2ccc(Cl)c(Cl)c2)coc2c1c(O)cc1occ(-c3ccc(Cl)c(Cl)c3)c(=O)c12 | 0.8 | 0.81 | 
50 | O=c1c(-c2cccc3ccccc23)coc2c1c(O)cc1occ(-c3cccc4ccccc34)c(=O)c12 | 0.87 | 0.85 | 
51 | O=c1c(-c2ccc3c(c2)OCO3)coc2c1c(O)cc1occ(-c3ccc4c(c3)OCO4)c(=O)c12 | 0.72 | 0.7 | 
